Source: ChEMBL document CHEMBL3232996, “Synthesis and biological evaluation of novel (123)I-labeled 4-(4-iodophenyl)butanoyl-L-prolyl-(2S)-pyrrolidines for imaging prolyl oligopeptidase in vivo” (Eur J Med Chem, 2014)

Assays:
[1] = Fraction unbound in iv dosed C57Bl/6JRccHsd mouse plasma measured at 40 mins; type: ADME, organism-based
Outline: (§1)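 Male mice given 3.6 MBq tracer i.v. via lateral tail vein; blocking groups got POP inhibitor i.p. (50 µmol/kg, 10 mL/kg, 1% DMSO in 0.9% NaCl) 10 min before. Heparinized cardiac blood on ice, gamma-counted, spun 5 min at 2000 g; plasma counted, precipitated with 1.5 volumes acetonitrile, respun; cell-bound, protein-bound and free fractions expressed as % of blood activity; n = 3.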

[2] = Fraction unbound in iv dosed C57Bl/6JRccHsd mouse plasma measured at 160 mins; type: ADME, organism-based
Outline: (§2)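 Mice got tracer i.v., some after i.p. KYP-2047 (50 µmol/kg) 10 min before. Cardiac blood was collected at 20, 40, 80 or 160 min and spun 5 min at 2000 g into cells and plasma. Plasma was precipitated with acetonitrile and pellet and supernatant were gamma-counted. Activity in cells, protein-bound and free plasma is given as % of total blood activity, n = 3.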

[3] = Fraction unbound in iv dosed C57Bl/6JRccHsd mouse plasma measured at 160 mins post dose pretreated with 50 umol/kg, ip prolyl oligopeptidase inhibitor KYP-2047 10 mins before compound dosing by SPECT analysis; type: ADME, organism-based; outline: as §2
[4] = Drug uptake in iv dosed C57Bl/6JRccHsd mouse blood cells measured at 40 mins; type: ADME, organism-based; settings: in vivo; outline: as §2
[5] = Drug uptake in iv dosed C57Bl/6JRccHsd mouse blood cells measured at 80 mins; type: ADME, organism-based; settings: in vivo; outline: as §2
[6] = Drug uptake in iv dosed C57Bl/6JRccHsd mouse blood cells measured at 160 mins; type: ADME, organism-based; settings: in vivo; outline: as §2
[7] = Plasma protein binding in iv dosed C57Bl/6JRccHsd mouse measured at 20 mins; type: ADME, organism-based; settings: read-out: PPB (converted); outline: as §1
[8] = Plasma protein binding in iv dosed C57Bl/6JRccHsd mouse measured at 40 mins; type: ADME, organism-based; settings: read-out: PPB (converted); outline: as §1
[9] = Plasma protein binding in iv dosed C57Bl/6JRccHsd mouse measured at 80 mins; type: ADME, organism-based; settings: in vivo; outline: as §1
[10] = Plasma protein binding in iv dosed C57Bl/6JRccHsd mouse measured at 160 mins; type: ADME, organism-based; settings: in vivo; outline: as §1
[11] = Plasma protein binding in iv dosed C57Bl/6JRccHsd mouse measured at 160 mins post dose pretreated with 50 umol/kg, ip prolyl oligopeptidase inhibitor KYP-2047 10 mins before compound dosing by SPECT analysis; type: ADME, organism-based; settings: in vivo; outline: as §1
[12] = Biodistribution in brain of iv dosed C57BL/6JRccHsd mouse LPS-induced acute neuroinflammation model dosed 24 hrs after LPS challenge and measured at 80 mins post dose; type: ADME, organism-based
Outline: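 Male mice under isoflurane got a stereotaxic LPS injection (E. coli 055:B5) into the left striatum, with buprenorphine 0.1 mg/kg s.c. for post-operative pain. The right hemisphere served as intact control. Tracer was given i.v. 24 h later. Left and right hemisphere and whole-brain radioactivity were measured 80 min post injection as %ID/g or %ID, n = 3.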

[13] = Octanol-phosphate buffer partition coefficient, log P of the compound by shake-flask method; type: physicochemical
Outline: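 Tracer (700 kBq, in 1% DMSO/0.9% NaCl) shaken 3 min between n-octanol and 0.02 M phosphate buffer pH 7.4; octanol phase split into four tubes, re-extracted with equal buffer 10 min, centrifuged 5 min at 1000 g; log of octanol/buffer cpm per mL ratio, mean ± SD of four replicates.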

Mus musculus [14] = experiment: Biodistribution in C57Bl/6JRccHsd mouse testis at 2.86 +/- 1.26 MBq, iv measured at 80 mins by SPECT analysis; type: ADME, organism-based; settings: in vivo
Outline: (§3)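 Organs excised at 5, 20, 40, 80 or 160 min and radioactivity gamma-counted as %ID/g (brain also as %ID). Blocking groups received KYP-2047 (50 µmol/kg, 10 mL/kg, 1% DMSO in 0.9% NaCl) i.p. 10 min before tracer. Mean ± SD, n = 2–4 per time point. Blocking compared by two-tailed Student's t test.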

Mus musculus [15] = experiment: Biodistribution in C57Bl/6JRccHsd mouse tongue at 2.86 +/- 1.26 MBq, iv measured at 80 mins by SPECT analysis; type: ADME, organism-based; settings: in vivo; outline: as §3
Brain [16] = experiment: Biodistribution in C57Bl/6JRccHsd mouse brain at 2.86 +/- 1.26 MBq, iv measured at 80 mins by SPECT analysis; type: ADME, organism-based; settings: in vivo; outline: as §3
Lung = experiment: Biodistribution in C57Bl/6JRccHsd mouse lung at 2.86 +/- 1.26 MBq, iv measured at 80 mins post dose pretreated with 50 umol/kg, ip prolyl oligopeptidase inhibitor KYP-2047 10 mins before compound dosing by SPECT analysis; type: ADME, organism-based; settings: in vivo; outline: as §3
Spleen = experiment: Biodistribution in C57Bl/6JRccHsd mouse spleen at 2.86 +/- 1.26 MBq, iv measured at 80 mins post dose pretreated with 50 umol/kg, ip prolyl oligopeptidase inhibitor KYP-2047 10 mins before compound dosing by SPECT analysis; type: ADME, organism-based; settings: in vivo; outline: as §3
[17] = Biodistribution in C57Bl/6JRccHsd mouse urine at 2.86 +/- 1.26 MBq, iv measured at 80 mins post dose pretreated with 50 umol/kg, ip prolyl oligopeptidase inhibitor KYP-2047 10 mins before compound dosing by SPECT analysis; type: ADME, organism-based; settings: in vivo; outline: as §3
Thyroid gland = experiment: Biodistribution in C57Bl/6JRccHsd mouse thyroid at 2.86 +/- 1.26 MBq, iv measured at 160 mins by SPECT analysis; type: ADME, organism-based; settings: in vivo; outline: as §3
Brain [18] = experiment: Biodistribution in C57Bl/6JRccHsd mouse brain at 2.86 +/- 1.26 MBq, iv measured at 5 mins by SPECT analysis; type: ADME, organism-based; settings: in vivo; outline: as §3
Brain [19] = experiment: Biodistribution in C57Bl/6JRccHsd mouse brain at 2.86 +/- 1.26 MBq, iv measured at 40 mins by SPECT analysis; type: ADME, organism-based; settings: in vivo; outline: as §3
Mus musculus [20] = experiment: Retention time in C57Bl/6JRccHsd mouse plasma at 3.6 MBq, iv measured at 20 mins by HPLC analysis; type: ADME, organism-based
Outline: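 Male mice given 3.6 MBq i.v.; cardiac plasma deproteinized with acetonitrile, supernatant run on C18 radio-HPLC gradient, 0.65 min fractions gamma-counted, activity expressed as cpm/total cpm.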

Blood [21] = experiment: Biodistribution in C57Bl/6JRccHsd mouse blood at 2.86 +/- 1.26 MBq, iv measured at 20 mins post dose pretreated with 50 umol/kg, ip prolyl oligopeptidase inhibitor KYP-2047 10 mins before compound dosing by SPECT analysis; type: ADME, organism-based; settings: in vivo; outline: as §3
Blood [22] = experiment: Biodistribution in C57Bl/6JRccHsd mouse blood at 2.86 +/- 1.26 MBq, iv measured at 40 mins post dose pretreated with 50 umol/kg, ip prolyl oligopeptidase inhibitor KYP-2047 10 mins before compound dosing by SPECT analysis; type: ADME, organism-based; settings: in vivo; outline: as §3
Blood [23] = experiment: Biodistribution in C57Bl/6JRccHsd mouse blood at 2.86 +/- 1.26 MBq, iv measured at 160 mins post dose pretreated with 50 umol/kg, ip prolyl oligopeptidase inhibitor KYP-2047 10 mins before compound dosing by SPECT analysis; type: ADME, organism-based; settings: in vivo; outline: as §3
[24] = Fraction unbound in iv dosed C57Bl/6JRccHsd mouse plasma measured at 20 mins; type: ADME, organism-based; outline: as §2
[25] = Fraction unbound in iv dosed C57Bl/6JRccHsd mouse plasma measured at 20 mins post dose pretreated with 50 umol/kg, ip prolyl oligopeptidase inhibitor KYP-2047 10 mins before compound dosing by SPECT analysis; type: ADME, organism-based; outline: as §1

A fraction unbound at 40 min [1] of 0.08, a fraction unbound at 160 min [2] of 0.26 and a fraction unbound at 160 min [3] of 0.58 were found for `N#C[C@@H]1CCCN1C(=O)[C@@H]1CCCN1C(=O)CCCc1ccc([123I])cc1` in this work. For the same compound, the Drug uptake [4] was 90%, the Drug uptake [5] was 84% and the Drug uptake [6] was 73%. It also gave a fraction unbound at 20 min [7] of 0.98, a fraction unbound at 40 min [8] of 0.98 and a PPB [9] of 1%. For the same compound, the PPB [10] was 1%, the PPB [11] was 0% and the tissue uptake at 80 min [12] was 0.6 %ID. The logP [13] was 2.37, the Drug uptake (Mus musculus [14]) was 0.55 % ID/g and the Drug uptake (Mus musculus [15]) was 4.43 % ID/g. The Drug uptake (Brain [16]) was 0.62 % ID/g, the Drug uptake (Lung) was 1.54 % ID/g and the Drug uptake (Spleen) was 0.92 % ID/g. For the same compound, the Drug uptake [17] was 45.24 % ID/g, the Drug uptake (Thyroid gland) was 9.4 % ID/g and the Drug uptake (Brain [18]) was 0.43 %ID. It also gave a Drug uptake (Brain [19]) of 0.76 %ID, a Retention_time (Mus musculus [20]) of 7.15 min and a Drug uptake (Blood [21]) of 10.9 % ID/g. For the same compound, the Drug uptake (Blood [22]) was 4 % ID/g, the Drug uptake (Blood [23]) was 1 % ID/g and the fraction unbound at 20 min [24] was 0.03. For the same compound, the fraction unbound at 20 min [25] was 0.47.
